M1 agonist: activates the M1 muscarinic receptor; CHO-M1 cells, Fluo-4 calcium fluorescence, agonist mode; hits give high values; B-score at 10 µM; 64,000 tested, 3% active; AID 626;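 active means fluorescence rise, raw or as B-score row- and column-corrected plate score, outside the 99.7% band of its plate's samples, either direction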
M1 antag: M1 muscarinic receptor (rat) antagonism. P08482. CHO-M1 cells, Fluo-4 calcium, ACh EC80 antagonist mode; hits give low values. B-score at 10 µM. 64,000 tested, 3.4% active. AID 628;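 active means calcium fluorescence response, raw or row-and-column corrected B-score, differing from the plate sample mean either way at a set confidence level, mostly lower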
Target sequence (P08482 whole entry, looked up): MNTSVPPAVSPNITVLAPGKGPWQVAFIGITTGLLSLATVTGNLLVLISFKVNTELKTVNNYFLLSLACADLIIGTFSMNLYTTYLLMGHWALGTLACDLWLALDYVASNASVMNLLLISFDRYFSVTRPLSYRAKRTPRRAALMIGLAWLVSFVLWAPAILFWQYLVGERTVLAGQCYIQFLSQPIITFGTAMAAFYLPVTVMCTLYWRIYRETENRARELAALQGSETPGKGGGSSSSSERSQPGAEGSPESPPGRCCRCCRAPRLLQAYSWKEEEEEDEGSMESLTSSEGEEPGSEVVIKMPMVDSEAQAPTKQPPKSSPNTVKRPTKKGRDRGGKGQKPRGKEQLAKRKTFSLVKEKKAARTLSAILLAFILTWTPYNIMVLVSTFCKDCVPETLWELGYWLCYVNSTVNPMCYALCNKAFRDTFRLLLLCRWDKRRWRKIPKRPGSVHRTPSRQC
SF-1 act: activates the human nuclear receptor SF-1 | CHO-K1 Gal4-SF-1 LBD luciferase reporter; % increase over DMSO SF-1-specific signal | activation, % at 10 µM | 65,000 tested, 1.9% active;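 active means activation above the mean activation of all tested compounds plus 3 SD, cut at about 50% in these data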
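material = CHO-K1 cells with Gal4–hSF-1 LBD chimera plus Gal4-driven luciferase | compound = 10 µM single point, 1% DMSO | incubation = 20 h compound exposure at 37 °C after 1 h cell settling | measured by = SteadyLite luciferase luminescence | evaluation = percent activation relative to DMSO median and mock-transfected background | control set = DMSO negative control and −SF1 background wells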
MT1-MMP txn act: MT1-MMP promoter transcription activation; HT1080 MT1-MMP promoter luciferase reporter, luminescence, overnight; hits give high values; activation factor at 10 µM; 86,000 tested, 0.16% active;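 active means activation factor of at least 2 for MT1-MMP transcription at 10 µM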
RORa activator: activates the human nuclear receptor RORA. activation, % at 10 µM. 65,000 tested, 1.5% active. P35398. CHO-K1 Gal4-RORA LBD luciferase reporter, luminescence; percent increase over mock-subtracted basal signal. AID 560;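 active means activation above the mean of all tested compounds plus 3 SD, cut at about 49% in these data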
Numbers stand for hits; 0 = inactive; - = no result given. Hits are enriched below; roughly 6.3% of the tested compounds scored in any of these assays.

SMILES	M1 agonist	M1 antag	SF-1 act	MT1-MMP txn act	RORa activator
O=C(CSc1n[nH]c(-c2cccs2)n1)N1CCCc2ccccc21	-	-	-	0	-
CCC1Oc2nc(SC)nnc2-c2ccccc2N1C(=O)c1ccccc1 (configuration not stated)	0	0	50	0	54
CCOC(=O)Cc1cc(=O)[nH]c(Nc2nc3ccccc3o2)n1	0	0	0	0	49.5
CCCc1nn(C(=O)c2ccccc2)c2c1C(=O)CC(C)(C)C2	-	-	-	0	-
CCOC(=O)c1cnc(Nc2nc3ccccc3o2)nc1CSc1nnc(C)s1	0	0	0	0	58
O=C(CN1CCN(Cc2ccccc2)CC1)NCC1COc2ccccc2O1 (configuration not stated)	0	0	-	0	-
CN1CC(=O)NC1=NC(=O)c1ccc(Cl)c(S(=O)(=O)N2CCCCCC2)c1	0	0	0	0	0
CC(C)C(=O)Nc1ccc(NC(=O)c2ccccn2)cn1	0	0	0	-	51
O=C(NCCc1ccccc1)c1ccc(Cl)nc1	-	-	-	0	-
CCOC(=O)N1CCN(CCC(=O)c2ccc(Cl)cc2)CC1	3.4	-0.81	0	0	0
COc1ccc(C(=O)Nc2nc3cc(OC)c(OC)cc3c(=O)[nH]2)cc1	0	10	0	0	0
CCc1ccc(-c2ccc(C(=O)O)cc2)nc1	0	0	85.1	0	0
Clc1ccccc1Cn1nnc(-c2cccs2)n1	0	0	51	0	0
CCNC(=O)NC(=O)COC(=O)c1ccccc1SCC(=O)NC(=O)NCC	0	0	69.1	0	0
COc1ccc(OCCCSc2ncccn2)cc1	0	0	0	0	63
O=C(NCc1ccco1)c1cc(-c2cccs2)on1	0	0	0	0	67.4
COc1cc(C(=O)OCn2nnc3ccccc3c2=O)cc(OC)c1OC	0	0	0	-	0
CCOC(=O)c1c(C)nc(-c2ccccc2)nc1N	0	0	58	-	51
CCOCCCNC(=O)C(Cc1ccccc1)NC(=O)c1ccco1 (configuration not stated)	0	0	0	0	0
COc1ccc(OC)c(NC(=O)Cn2cc(C(=O)c3ccco3)c3ccccc32)c1	0	0	0	0	0
Clc1ccccc1-c1nc(-c2ccccc2)n[nH]1	0	0	0	0	61
Cc1cc2c(cc(C(=O)N3CCC(C(=O)NC4CCCC4)CC3)n2Cc2c(F)cccc2Cl)o1	6.2	0	0	0	0
CN1CCN(/C=N/c2sc3c(c2C#N)CCCCC3)CC1	0	0	54	0	0
CCn1c2ccccc2c2nnc(SCC(=O)NC(CC(C)C)C(=O)OC)nc21 (configuration not stated)	0	0	0	0	0
CCOc1ccc2nc(NC(=O)C(CC)Sc3nc(C)cc(=O)[nH]3)sc2c1 (configuration not stated)	0	0	0	0	52
SMILES	M1 agonist	M1 antag	SF-1 act	MT1-MMP txn act	RORa activator
CCOC(=O)C1=C(C)N(CCCC(=O)NCCn2c(-c3ccccc3)cc(C(=O)OC)c2C)C(=O)NC1c1ccc([N+](=O)[O-])cc1 (configuration not stated)	-	-	-	0	-
O=C(NCCCn1ccnc1)c1cc(-c2cccs2)on1	0	0	67.0	0	91.8
COc1ccc(-c2nnc(SCc3nnc(-c4ccccc4)o3)n2C)cc1OC	0	0	0	0	53
O=C(c1ccco1)N1CCN(c2ncnc3scc(-c4ccccc4)c23)CC1	-	-	-	0	-
O=C(CCNc1ccccc1)c1ccc2c(c1)OCO2	0	0	62	0	0
c1ccc(CSc2nnc(-c3cccs3)o2)cc1	0	0	52	0	50
CCOC(=O)c1sc(=NC(=O)c2cccc(OC)c2)n(C)c1C	0	0	57	0	0
CCOC(=O)CSc1nc2ccccc2c(=O)n1CC1CCCO1 (configuration not stated)	0	0	0	0	0
O=C(OCC(=O)N1CCN(C(=O)c2ccco2)CC1)c1cc(-c2ccco2)nc2ccccc12	-	-	-	0	-
O=C(Nc1ccccc1)N1CC=C(c2ccccc2)CC1	0	0	87.2	0	49.2
COC(=O)C1=C(C)OC(N)=C(C#N)C1c1c(C)nn(-c2ccccc2)c1Cl (configuration not stated)	0	0	0	0	0
CCCC(=O)c1ccc(N2CCN(C(=O)c3ccc(Br)cc3)CC2)c(F)c1	0	0	0	0	0
c1csc(CNc2ncnc3sccc23)c1	-	-	0	0	0
COc1cc(S(=O)(=O)NCC2CCCO2)ccc1Br (configuration not stated)	-	-	-	0	-
CSc1nsc(SCCN2C(=O)c3ccccc3C2=O)n1	0	2.3	0	0	0
O=C(Nc1ccccc1F)c1ccc(S(=O)(=O)NCC2CCCO2)cc1 (configuration not stated)	0	0	0	0	0
Cc1cc(Nc2ccccc2)n(CCO)n1	-	-	-	0	-
Cn1c(=O)cc(SCC(=O)NCCN2CCN(c3ccccc3F)CC2)c2cc(Cl)ccc21	0	0	0	0	0
CC(Oc1ccccc1F)C(=O)Nc1ccc2ccccc2c1 (configuration not stated)	-	-	-	2	-
Cc1ccc(S(=O)(=O)N(CC(=O)NCc2ccco2)Cc2ccccc2F)cc1	0	0	0	0	0
Cc1cc(NC(=O)c2nn3cccnc3c2Cl)no1	-	-	-	0	-
CCC1CCCCN1CCNC(=O)CCS(=O)(=O)c1ccc(Br)cc1 (configuration not stated)	-	-	-	0	-
Cc1ccccc1C(=O)Nc1ccc(Br)cn1	0	0	82	0	67
O=C(NC1CCCCC1)c1cc2nc3c(c(C(F)(F)F)n2n1)CCCC3	0	0	50	0	0
COc1cc2[nH]c3c(N4CCN(c5ccc(Cl)cc5)CC4)ncnc3c2cc1OC	0	0	0	0	0
SMILES	M1 agonist	M1 antag	SF-1 act	MT1-MMP txn act	RORa activator
O=C(CSc1nnc(-c2cccs2)o1)N1CCCCC1	0	0	63	0	0
CCOC(=O)CCn1nc(-c2ccc(Cl)cc2)cc1N	0	0	70	0	0
Cc1c(-n2cc(C(=O)c3cc(Cl)ccc3O)cc(C#N)c2=O)c(=O)n(-c2ccccc2)n1C	-	-	-	0	-
C[C@@]1(C(NC(=O)Cc2ccc(C(F)(F)F)cc2)c2ccc(-c3ccccc3)cc2)C[C@H]1C1CCCCC1 (some centres not stated)	-	-	-	0	-
O=C(Nc1ccc(N2CCOCC2)c(Cl)c1)c1cc2ccccc2o1	-	-	-	2.1	-
Cn1c(=O)oc2cc(S(=O)(=O)N3CCCC(C(=O)N4CC=C(c5ccccc5)CC4)C3)ccc21 (configuration not stated)	3.4	0	0	0	0
CCCC/C=C/C(NC(=O)c1ccc(C(F)(F)F)cc1)c1ccccc1 (configuration not stated)	-	-	-	0	-
CCCN1C=CC(=C2C(=O)c3ccccc3C2=O)C=C1	0	0	0	-	0
CC[C@H]1OC(=O)C[C@@H](O)[C@H](C)[C@@H](O[C@@H]2O[C@H](C)C[C@H](N(C)C)[C@H]2O)[C@@H](CC=O)C[C@@H](C)C(=O)C=C[C@]2(C)O[C@H]2[C@@H]1C	0	0	0	0	0
CN(C)/C=N/c1cnc(C(=O)c2ccc(Cl)cc2)n1C	0	0	0	0	76
Cc1cccc2nc(CSCc3ccco3)cn12	0	0	55	0	0
Cc1cccc(NC(=O)c2cnc3scc(C)n3c2=O)c1	0	0	0	0	49.8
CCOC(=O)CSc1nc2cc(OC)ccc2cc1C#N	0	0	104	0	68
CC(=O)NC(CCS(C)(=O)=O)C(=O)Nc1cccc(C(C)=O)c1 (configuration not stated)	0	0	0	0	0
COc1ccc(-c2nnc(N)s2)cc1	0	0	0	0	50
CCc1nc2oc3ccccc3c(=O)c2c(=O)n1-c1ccccc1	0	0	71	0	0
Cc1ccc(C)c(N2CCN(S(=O)(=O)c3ccc4c(c3)CCC(=O)N4)CC2)c1	0	0	0	0	0
Cc1ccc2c(c1)c1c3n2CCCNC3CCC1 (configuration not stated)	0	0	0	0	54
CC1CCN(S(=O)(=O)c2ccc(NC(=O)Cc3ccccc3)cc2)CC1	-	-	-	0	-
